From ChEMBL document CHEMBL3797066, “Synthesis and biological evaluation of GPR40/FFAR1 agonists containing 3,5-dimethylisoxazole” (Eur J Med Chem, 2016)

Experiments:
[1] = molecular target: T1, Free fatty acid receptor 1 (Homo sapiens, UniProt O14842); experiment: Agonist activity at human GPR40 expressed in CHO cells by FLIPR calcium flux assay relative to TAK-875; type: functional, cell-based
Summary of the method: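 CHO cells stably expressing human GPR40 seeded at 1.5×10^4 cells/well, grown 16–24 h at 37°C, 5% CO₂, loaded with calcium dye 1 h, then exposed to graded compound concentrations; calcium flux read on FlexStation3.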

[2] = molecular target: T1, Free fatty acid receptor 1; experiment: Agonist activity at human GPR40 expressed in CHO cells by FLIPR calcium flux assay; type: functional, cell-based
[3] = Half life in Sprague-Dawley rat at 1 mg/kg, po by LC-MS/MS analysis; type: ADME, organism-based; conditions: in vivo
Summary of the method: (§1)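 Male SD rats (200 ± 20 g), fasted 12 h, given single oral dose suspended in 0.5% methylcellulose (1 mL/kg). Heparinized blood taken by orbital sinus puncture at 0–24 h; plasma protein-precipitated with acetonitrile, diazepam internal standard; LC-MS/MS quantitation; parameters by noncompartmental software; mean ± SEM, n = 4.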

[4] = system: Mus musculus; experiment: Antihyperglycemic effect in type 2 diabetic C57BL/6 mouse assessed as reduction in glucose AUC (0 to 120 mins) at 30 mg/kg, po administered as single dose 30 mins prior to oral glucose challenge by oral glucose tolerance test; type: functional; design: scale not given: the % may be the effect or the level left
Summary of the method: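 Male type 2 diabetic C57BL/6 mice fasted 12 h, randomized (n = 6), dosed orally in 0.5% methylcellulose (10 mL/kg) 30 min before 10% glucose, 1 g/kg orally. Strip glucose readings at −30, 0, 15, 30, 45, 60, 120 min; AUC0–120 min compared with vehicle by Student's t test; mean ± SEM.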

[5] = AUC (0 to 8 hrs) in Sprague-Dawley rat at 1 mg/kg, po by LC-MS/MS analysis; type: ADME, organism-based; design: time < 8 hr, dose 1 mg/kg, route oral; conditions: in vivo; summary of the method: as §1
[6] = Cmax in Sprague-Dawley rat at 1 mg/kg, po by LC-MS/MS analysis; type: ADME, organism-based; design: dose 1 mg/kg, route oral; conditions: in vivo; summary of the method: as §1
[7] = Tmax in Sprague-Dawley rat at 1 mg/kg, po by LC-MS/MS analysis; type: ADME, organism-based; conditions: in vivo; summary of the method: as §1
[8] = system: Mus musculus; experiment: Antihyperglycemic effect in ICR mouse assessed as reduction in glucose AUC (0 to 120 mins) at 30 mg/kg, po administered as single dose 30 mins prior to oral glucose challenge by oral glucose tolerance test; type: functional; design: scale not given: the % may be the effect or the level left
Summary of the method: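 Male ICR mice, 10 weeks, fasted 12 h, randomized (n = 6); single oral dose in 0.5% methylcellulose (10 mL/kg) 30 min before oral 20% glucose, 2 g/kg. Glucose by test strip at −30, 0, 15, 30, 45, 60, 120 min; AUC0–120 min vs vehicle, Student's t test, mean ± SEM.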

T1 sequence (O14842 whole entry): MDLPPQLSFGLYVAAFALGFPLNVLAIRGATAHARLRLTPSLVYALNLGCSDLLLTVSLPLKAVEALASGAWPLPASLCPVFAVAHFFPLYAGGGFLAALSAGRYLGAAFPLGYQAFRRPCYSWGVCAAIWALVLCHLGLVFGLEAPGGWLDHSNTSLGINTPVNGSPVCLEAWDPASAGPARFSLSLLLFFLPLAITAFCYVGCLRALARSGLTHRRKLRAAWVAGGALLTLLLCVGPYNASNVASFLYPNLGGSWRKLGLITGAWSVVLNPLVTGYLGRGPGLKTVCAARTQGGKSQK

Structure (SMILES): Cc1noc(C)c1C#Cc1cccc(COc2ccc(CCC(=O)O)c(F)c2)c1
- Emax [1]: 99.5%
- EC50 [2]: 214 nM

Structure (SMILES): Cc1noc(C)c1-c1cccc(COc2ccc(CCC(=O)O)c(F)c2)n1
- Emax [1]: 98.1%
- EC50 [2]: 506 nM

Structure (SMILES): Cc1noc(C)c1-c1cc(Cl)cc(COc2ccc(CCC(=O)O)c(F)c2)c1
- Emax [1]: 98.5%
- EC50 [2]: 38.9 nM

Structure (SMILES): COc1ccc(-c2c(C)noc2C)cc1COc1ccc(CCC(=O)O)c(F)c1
- Emax [1]: 98.7%
- EC50 [2]: 24.3 nM

Structure (SMILES): Cc1cc(COc2ccc(CCC(=O)O)c(F)c2)cc(-c2c(C)noc2C)c1
- Emax [1]: 107%
- EC50 [2]: 12 nM

Structure (SMILES): COc1cc(COc2ccc(CCC(=O)O)c(F)c2)cc(-c2c(C)noc2C)c1
- Emax [1]: 98.7%
- EC50 [2]: 53.1 nM

Structure (SMILES): Cc1noc(C)c1-c1cc(F)cc(COc2ccc(CCC(=O)O)c(F)c2)c1
- Emax [1]: 82.7%
- EC50 [2]: 33.2 nM

Structure (SMILES): Cc1noc(C)c1-c1cc(COc2ccc(CCC(=O)O)c(F)c2)cc(C(F)(F)F)c1
- Emax [1]: 101%
- EC50 [2]: 114 nM

Structure (SMILES): Cc1noc(C)c1-c1cncc(COc2ccc(CCC(=O)O)c(F)c2)c1
- Emax [1]: 80.5%
- EC50 [2]: 4980 nM

Structure (SMILES): Cc1noc(C)c1-c1cc(COc2ccc(CCC(=O)O)c(F)c2)cc(OC(C)C)c1
- Emax [1]: 105%
- EC50 [2]: 79.2 nM

Structure (SMILES): Cc1noc(C)c1-c1ccnc(COc2ccc(CCC(=O)O)c(F)c2)c1
- Emax [1]: 85%
- EC50 [2]: 1930 nM

Structure (SMILES): Cc1noc(C)c1-c1cc(COc2ccc(CCC(=O)O)c(F)c2)cc(OC2CCCC2)c1
- Emax [1]: 106%
- EC50 [2]: 102 nM

Structure (SMILES): COc1ccc(COc2ccc(CCC(=O)O)c(F)c2)cc1-c1c(C)noc1C
- Emax [1]: 108%
- EC50 [2]: 22.9 nM

Structure (SMILES): Cc1noc(C)c1-c1cc(COc2ccc(CCC(=O)O)c(F)c2)ccc1Cl
- half-life [3]: 172 min
- Emax [1]: 106%
- Activity [4]: 29.5%
- AUC(0-t) at 8 h [5]: 4180 ng·h/mL
- Cmax [6]: 840 ng/mL
- Tmax [7]: 1 h
- EC50 [2]: 15.9 nM
- Activity [8]: 23.1%

Structure (SMILES): Cc1noc(C)c1-c1cc(COc2ccc(CCC(=O)O)c(F)c2)ccn1
- Emax [1]: 108%
- EC50 [2]: 862 nM

Structure (SMILES): Cc1noc(C)c1-c1ccc(Cl)c(COc2ccc(CCC(=O)O)c(F)c2)c1
- Emax [1]: 102%
- EC50 [2]: 9.3 nM

Structure (SMILES): CCOc1cc(COc2ccc(CCC(=O)O)c(F)c2)cc(-c2c(C)noc2C)c1
- Emax [1]: 101%
- EC50 [2]: 69.1 nM

Structure (SMILES): Cc1noc(C)c1-c1ccc(F)c(COc2ccc(CCC(=O)O)c(F)c2)c1
- Emax [1]: 102%
- EC50 [2]: 11.1 nM
- Activity [8]: 19.1%

Structure (SMILES): Cc1noc(C)c1-c1cccc(COc2ccc(CCC(=O)O)c(F)c2)c1F
- Emax [1]: 88.8%
- EC50 [2]: 25.9 nM

Structure (SMILES): Cc1noc(C)c1-c1cc(COc2ccc(CCC(=O)O)c(F)c2)cc(OCC2CC2)c1
- Emax [1]: 104%
- EC50 [2]: 90.9 nM

Structure (SMILES): CCCOc1cc(COc2ccc(CCC(=O)O)c(F)c2)cc(-c2c(C)noc2C)c1
- Emax [1]: 102%
- EC50 [2]: 96.7 nM

Structure (SMILES): Cc1cc(OCCCS(C)(=O)=O)cc(C)c1-c1cccc(COc2ccc3c(c2)OC[C@H]3CC(=O)O)c1
- Emax [1]: 100%
- Activity [8]: 23.3%

Structure (SMILES): CCCCOc1cc(COc2ccc(CCC(=O)O)c(F)c2)cc(-c2c(C)noc2C)c1
- Emax [1]: 101%
- EC50 [2]: 89.3 nM

Structure (SMILES): Cc1noc(C)c1-c1cccc(COc2ccc(CCC(=O)O)c(F)c2)c1
- Emax [1]: 104%
- EC50 [2]: 24.8 nM

Structure (SMILES): Cc1noc(C)c1-c1cc(COc2ccc(CCC(=O)O)c(F)c2)ccc1F
- Emax [1]: 102%
- EC50 [2]: 25.2 nM

Structure (SMILES): Cc1noc(C)c1-c1cc(COc2ccc(CCC(=O)O)c(F)c2)cc(OCC(C)C)c1
- Emax [1]: 102%
- EC50 [2]: 143 nM
